Results reported in ChEMBL document CHEMBL1800057, “Discovery of dual inducible/neuronal nitric oxide synthase (iNOS/nNOS) inhibitor development candidate 4-((2-cyclobutyl-1H-imidazo[4,5-b]pyrazin-1-yl)methyl)-7,8-difluoroquinolin-2(1H)-one (KD7332) part 2: identification of a novel, potent, and selective series of benzimidazole-quinolinone …” (J Med Chem, 2010).

Columns and labels:
Cytochrome P450 3A4 [1] = molecular target: T1, Cytochrome P450 3A4 (Homo sapiens, UniProt P08684); assay: Inhibition of human CYP3A4 at >60 uM; format: ADME
[2] = Cmax in mouse 10 mg/kg, po; format: ADME, organism-based; set-up: dose 10 mg/kg, route oral; details: in vivo
[3] = molecular target: T2, Voltage-gated inwardly rectifying potassium channel KCNH2 (Homo sapiens, UniProt Q12809); assay: Inhibition of human ERG by patch clamp assay
Cytochrome P450 2C19 [4] = molecular target: T3, Cytochrome P450 2C19 (Homo sapiens, UniProt P33261); assay: Inhibition of human CYP2C19 at >60 uM; format: ADME
[5] = molecular target: T2, Voltage-gated inwardly rectifying potassium channel KCNH2; assay: Inhibition of human ERG at >30 uM by patch clamp assay
Nitric oxide synthase 3 = molecular target: T4, Nitric oxide synthase 3 (Homo sapiens, UniProt P29474); assay: Inhibition of human eNOS expressed in HEK293 cells assessed as inhibition A23187 induced nitric oxide production incubated for 24 hrs measured after 18 hrs of […] challenge using 2,3-diaminonaphthalene by fluorescence assay; format: cell-based
T4 sequence (P29474 whole entry): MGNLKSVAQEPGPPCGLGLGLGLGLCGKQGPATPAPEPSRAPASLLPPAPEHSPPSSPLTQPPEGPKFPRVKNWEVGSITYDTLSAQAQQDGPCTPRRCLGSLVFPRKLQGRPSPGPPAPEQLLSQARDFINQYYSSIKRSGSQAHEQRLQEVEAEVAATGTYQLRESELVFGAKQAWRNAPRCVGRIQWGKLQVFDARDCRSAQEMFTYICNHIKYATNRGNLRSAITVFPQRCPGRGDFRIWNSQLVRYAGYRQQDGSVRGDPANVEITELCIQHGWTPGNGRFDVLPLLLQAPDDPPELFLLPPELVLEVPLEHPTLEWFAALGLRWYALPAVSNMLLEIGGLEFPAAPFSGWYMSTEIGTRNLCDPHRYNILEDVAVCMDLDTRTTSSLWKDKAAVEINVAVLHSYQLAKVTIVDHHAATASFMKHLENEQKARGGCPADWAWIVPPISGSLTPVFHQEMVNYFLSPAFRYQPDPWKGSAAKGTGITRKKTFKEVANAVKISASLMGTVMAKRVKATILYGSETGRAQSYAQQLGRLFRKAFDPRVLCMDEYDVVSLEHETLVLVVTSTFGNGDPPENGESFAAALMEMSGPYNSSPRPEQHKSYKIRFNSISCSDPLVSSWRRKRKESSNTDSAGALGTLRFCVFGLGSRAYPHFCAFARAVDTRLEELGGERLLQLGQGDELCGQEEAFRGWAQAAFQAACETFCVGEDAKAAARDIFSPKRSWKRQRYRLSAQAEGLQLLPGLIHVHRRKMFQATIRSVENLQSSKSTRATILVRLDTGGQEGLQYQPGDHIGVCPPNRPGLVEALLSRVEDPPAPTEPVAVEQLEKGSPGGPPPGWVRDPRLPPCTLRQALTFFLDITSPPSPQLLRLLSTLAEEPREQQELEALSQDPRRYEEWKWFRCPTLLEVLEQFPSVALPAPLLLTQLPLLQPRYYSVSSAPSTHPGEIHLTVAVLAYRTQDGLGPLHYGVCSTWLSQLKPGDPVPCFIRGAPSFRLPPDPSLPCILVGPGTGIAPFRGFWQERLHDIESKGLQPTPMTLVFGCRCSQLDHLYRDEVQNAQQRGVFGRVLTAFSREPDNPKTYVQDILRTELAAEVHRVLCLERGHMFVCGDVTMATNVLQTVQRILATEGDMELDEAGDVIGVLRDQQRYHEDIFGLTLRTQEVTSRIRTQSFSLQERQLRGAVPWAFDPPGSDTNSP
Procedure, shortened: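 HEK293 cells transfected for 4 h at 37 °C with human nNOS (10 μg) or human eNOS (15 μg) plasmid (Fugene 6, 3:1). Cells replated at 5e5 cells/mL and dosed with compound at once; SEITU (100 μM final) as positive control. After 24 h, cells activated with A23187 (83 nM final) for eNOS or ionomycin (30 μM final) for nNOS. NO read 18 h later as nitrite-DAN fluorescence.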

Brain = assay: Drug uptake in rat brain by microdialysis relative to compound plasma level; format: ADME, tissue-based; details: in vivo
Cytochrome P450 3A4 [6] = molecular target: T1, Cytochrome P450 3A4; assay: Inhibition of human CYP3A4 at >100 uM; format: ADME
Mus musculus [7] = assay: Antinociceptive activity against formalin-induced pain in mouse assessed as attenuation of nocifensive phase 2 behaviors during phase 2 (25 to 45 mins post formalin injection) administered via oral gavage 30 mins before to formalin challenge; format: functional
Procedure, shortened: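 Mice were given compound by oral gavage in PEG/Tween 80/PVP + CMC vehicle 30 min before 20 μL of 5% formalin was injected into the left hind paw. Paw flinching, licking and biting were timed in 5 min bins by a single observer. Read-out was time in nociceptive behaviour at 25-45 min. Mean ± SE, n = 5-6, one-way ANOVA with post hoc tests.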

Mus musculus [8] = assay: Neurotoxicity in C57Bl/6j mouse assessed as inability to maintain equilibrium on rotarod up to 1000 mg/kg, po determined 1 to 3 hrs postdose by rotarod test; format: toxicity, organism-based; set-up: dose 1000 mg/kg, route oral; details: in vivo
Procedure, shortened: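 Male C57Bl/6j mice were acclimated to the rotarod at 4 rpm, then given two training sessions on an accelerating rod (4-40 rpm over 300 s). Only mice with latencies >60 s were kept. After oral dosing, latency to fall from the accelerating rod was recorded at 1, 2 and 3 h.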

Cytochrome P450 2C9 = Cytochrome P450 2C9 (Homo sapiens, UniProt P11712); assay: Inhibition of human CYP2C9 at >60 uM; format: ADME
Cytochrome P450 2C19 [9] = molecular target: T3, Cytochrome P450 2C19; assay: Inhibition of human CYP2C19 at >38 uM; format: ADME
Mus musculus [10] = assay: Inhibition of LPS-induced iNOS activation in BALB/c mouse assessed as plasma nitrate levels at 30 mg/kg administered via oral gavage before LPS challenge measured after 6 to 8 hrs using 2,3-diaminonaphthalene by fluorescence assay relative to control; format: functional
Procedure, shortened: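 Male BALB/c mice dosed by oral gavage (90% PEG/5% Tween 80/5% PVP + 0.5% w/v CMC) immediately before LPS (10 mg/kg ip in 0.9% NaCl). Mice killed at 6 h. EDTA plasma analysed for nitrate and drug levels; nitrite measured by DAN fluorescence.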

Homo sapiens [11] = species on record: Homo sapiens; assay: Ratio of IC50 for human nNOS to EC50 for human iNOS
[12] = molecular target: T5, Nitric oxide synthase 3 (Homo sapiens) (UniProt P29474); assay: Inhibition of human eNOS expressed in HEK293 cells assessed as inhibition A23187 induced nitric oxide production at 100 uM incubated for 24 hrs measured after 18 hrs of […] challenge using 2,3-diaminonaphthalene by fluorescence assay; format: cell-based
T5 sequence (whole entry): T4 sequence (P29474 whole entry)

Homo sapiens [13] = species on record: Homo sapiens; assay: Ratio of IC50 for human eNOS to EC50 for human iNOS

T3 sequence (P33261 whole entry): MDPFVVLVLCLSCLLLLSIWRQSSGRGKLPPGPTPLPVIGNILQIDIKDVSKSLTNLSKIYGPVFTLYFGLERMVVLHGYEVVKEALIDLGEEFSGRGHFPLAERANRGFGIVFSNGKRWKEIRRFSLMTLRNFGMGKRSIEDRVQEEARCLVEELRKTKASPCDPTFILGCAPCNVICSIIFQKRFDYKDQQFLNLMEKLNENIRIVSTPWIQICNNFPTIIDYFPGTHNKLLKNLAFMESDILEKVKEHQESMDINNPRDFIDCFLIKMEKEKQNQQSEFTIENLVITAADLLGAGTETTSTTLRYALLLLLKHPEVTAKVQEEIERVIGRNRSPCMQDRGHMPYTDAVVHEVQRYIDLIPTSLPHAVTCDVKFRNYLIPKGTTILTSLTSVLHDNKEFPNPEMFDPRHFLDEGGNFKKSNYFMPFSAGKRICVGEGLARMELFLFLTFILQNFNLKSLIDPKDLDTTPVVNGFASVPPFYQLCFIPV
T1 sequence (P08684 whole entry): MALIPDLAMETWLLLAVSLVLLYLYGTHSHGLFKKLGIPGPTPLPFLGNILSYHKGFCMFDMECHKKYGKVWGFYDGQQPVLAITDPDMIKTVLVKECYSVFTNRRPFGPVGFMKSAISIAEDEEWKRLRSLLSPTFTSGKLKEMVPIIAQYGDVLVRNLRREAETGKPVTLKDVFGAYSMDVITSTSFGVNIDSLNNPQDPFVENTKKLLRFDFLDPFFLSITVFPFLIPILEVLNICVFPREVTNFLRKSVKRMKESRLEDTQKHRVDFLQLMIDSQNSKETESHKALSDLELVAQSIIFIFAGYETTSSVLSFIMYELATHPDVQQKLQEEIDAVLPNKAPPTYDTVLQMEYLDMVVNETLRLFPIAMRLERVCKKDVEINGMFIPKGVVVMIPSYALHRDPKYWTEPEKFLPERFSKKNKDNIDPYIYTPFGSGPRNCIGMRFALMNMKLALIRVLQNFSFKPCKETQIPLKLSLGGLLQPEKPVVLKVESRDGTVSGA
T2 sequence (Q12809 whole entry): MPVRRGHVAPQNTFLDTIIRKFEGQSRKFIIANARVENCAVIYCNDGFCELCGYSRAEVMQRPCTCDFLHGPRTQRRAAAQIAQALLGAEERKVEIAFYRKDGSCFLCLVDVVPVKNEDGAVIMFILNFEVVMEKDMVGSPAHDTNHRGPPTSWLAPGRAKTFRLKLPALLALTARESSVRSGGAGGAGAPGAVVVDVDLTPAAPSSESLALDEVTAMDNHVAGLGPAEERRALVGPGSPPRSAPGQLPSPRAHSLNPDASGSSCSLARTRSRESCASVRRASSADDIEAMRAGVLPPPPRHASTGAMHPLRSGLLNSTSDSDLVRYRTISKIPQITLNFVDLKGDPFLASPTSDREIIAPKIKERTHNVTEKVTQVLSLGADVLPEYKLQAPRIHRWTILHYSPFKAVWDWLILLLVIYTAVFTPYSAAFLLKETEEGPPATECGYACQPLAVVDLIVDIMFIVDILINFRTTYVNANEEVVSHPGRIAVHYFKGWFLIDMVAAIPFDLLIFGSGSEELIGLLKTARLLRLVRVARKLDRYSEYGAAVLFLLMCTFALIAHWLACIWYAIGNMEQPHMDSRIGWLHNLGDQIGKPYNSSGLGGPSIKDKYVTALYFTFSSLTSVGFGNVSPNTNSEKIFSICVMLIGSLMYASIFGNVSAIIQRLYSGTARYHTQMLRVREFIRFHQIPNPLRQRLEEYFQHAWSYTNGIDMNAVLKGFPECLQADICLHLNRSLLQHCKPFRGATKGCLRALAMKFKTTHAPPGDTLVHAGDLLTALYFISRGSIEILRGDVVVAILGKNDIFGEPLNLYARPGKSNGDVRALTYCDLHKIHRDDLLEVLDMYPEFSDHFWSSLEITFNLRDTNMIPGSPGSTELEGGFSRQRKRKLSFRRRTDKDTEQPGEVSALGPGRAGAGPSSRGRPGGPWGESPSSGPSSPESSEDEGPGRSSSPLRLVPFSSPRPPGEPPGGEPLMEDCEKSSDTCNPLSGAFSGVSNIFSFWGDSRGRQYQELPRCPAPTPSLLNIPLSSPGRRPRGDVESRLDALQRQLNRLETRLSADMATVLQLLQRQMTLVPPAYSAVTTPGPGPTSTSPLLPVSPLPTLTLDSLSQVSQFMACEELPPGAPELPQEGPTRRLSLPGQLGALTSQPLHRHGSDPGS
Cytochrome P450 2C9, sequence (P11712 whole entry): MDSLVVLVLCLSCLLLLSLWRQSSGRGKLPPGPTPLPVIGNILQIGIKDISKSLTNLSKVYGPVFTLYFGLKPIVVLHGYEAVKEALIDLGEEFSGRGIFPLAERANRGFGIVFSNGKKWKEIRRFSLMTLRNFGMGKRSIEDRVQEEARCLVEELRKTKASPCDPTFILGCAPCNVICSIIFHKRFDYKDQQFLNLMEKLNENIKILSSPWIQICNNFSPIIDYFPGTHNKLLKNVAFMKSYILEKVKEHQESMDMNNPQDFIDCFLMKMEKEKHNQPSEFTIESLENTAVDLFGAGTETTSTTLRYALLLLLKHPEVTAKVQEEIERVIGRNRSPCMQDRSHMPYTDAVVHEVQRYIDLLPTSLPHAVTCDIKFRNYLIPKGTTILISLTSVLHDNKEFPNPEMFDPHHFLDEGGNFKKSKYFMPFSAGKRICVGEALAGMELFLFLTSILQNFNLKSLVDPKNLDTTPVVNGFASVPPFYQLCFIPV

| Structure (SMILES) | inhibition (INH) (Cytochrome P450 3A4 [1]) | Cmax [2] | inhibition (INH) (Cytochrome P450 2C19 [4]) | EC50 (Nitric oxide synthase 3) | inhibition (INH) (Cytochrome P450 2C9) | EC50 [3] | inhibition (INH) [5] | other results |
| --- | --- | --- | --- | --- | --- | --- | --- | --- |
| CC(C)Cc1nc2nccnc2n1Cc1cc(=O)[nH]c2c(F)c(F)ccc12 | < 50% | 3700 ng/mL | < 50% | 39 µM |  | > 30 µM | < 50% |  |
| CC(C)Cc1nc2ccccc2n1Cc1cc(=O)[nH]c2c(F)c(F)ccc12 |  |  |  | > 100 µM |  |  |  | inhibition in vivo at 30 mg/kg (Mus musculus [10]): 85%; Ratio EC50 (Homo sapiens [11]): 1.8; inhibition [12]: < 50%; Ratio EC50 (Homo sapiens [13]): > 263 |
| O=c1cc(Cn2c(C3CC(F)(F)C3)nc3nccnc32)c2cccc(F)c2[nH]1 |  |  |  | > 100 µM |  |  |  |  |

Now those with a lower EC50 (Nitric oxide synthase 3), led by results:

| inhibition (INH) (Cytochrome P450 3A4 [1]) | Cmax [2] | inhibition (INH) (Cytochrome P450 2C19 [4]) | EC50 (Nitric oxide synthase 3) | inhibition (INH) (Cytochrome P450 2C9) | Structure (SMILES) | EC50 [3] | inhibition (INH) [5] | other results |
| --- | --- | --- | --- | --- | --- | --- | --- | --- |
| < 50% | 15000 ng/mL | < 50% | 26 µM | < 50% | O=c1cc(Cn2c(C3CCC3)nc3nccnc32)c2cccc(F)c2[nH]1 |  |  |  |
|  |  |  | 16.5 µM | < 50% | O=c1cc(Cn2c(C3CCC3)nc3nccnc32)c2ccc(F)c(F)c2[nH]1 | > 30 µM | < 50% | Drug uptake (Brain): 2%; inhibition (INH) (Cytochrome P450 3A4 [6]): < 50%; ED50 (Mus musculus [7]): 13 mg/kg; Activity (Mus musculus [8]): Non-toxic; inhibition (INH) (Cytochrome P450 2C19 [9]): < 50% |
